Reference: ChEMBL document CHEMBL2331556, “Evidence for the involvement of descending pain-inhibitory mechanisms in the antinociceptive effect of hecogenin acetate” (J Nat Prod, 2013)
The source made the active and inactive calls.

Experiments:
Mus musculus [1] = test: Toxicity in Swiss webster mouse assessed as decrease in time stayed on rotarod at 10 mg/kg, ip measured after 30 mins by rotarod test; type: organism-based; parameters: dose 10 mg/kg, route intraperitoneal; settings: in vivo, 0.5 h
Mus musculus [2] = test: Antinociceptive activity in Swiss webster mouse assessed as latency response at 40 mg/kg, ip administered 15 mins after 0.5 mg/kg, sc kappa-opioid receptor antagonist, nor-BNI challenge measured up to 7 hrs by warm water-tail flick test; type: functional, organism-based
In short: (§1)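 Mice habituated to a restraint cylinder 20 min/day for 5 days. Tail tip (2 cm) immersed in 50 ± 0.5 °C water; tail-withdrawal latency recorded, 16 s cut-off. Latency taken at baseline and up to 7 h after dosing. Vehicle Tween 20 5%. Means ± SEM, n = 6 mice/group; repeated-measures two-way ANOVA with Bonferroni post hoc.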

Mus musculus [3] = test: Antinociceptive activity in Swiss webster mouse assessed as latency response at 40 mg/kg, ip administered 15 mins after 5 mg/kg, ip nonselective opioid receptor antagonist, naloxone challenge measured up to 7 hrs by warm water-tail flick test; type: functional, organism-based; in short: as §1
Mus musculus [4] = test: Antinociceptive activity in Swiss webster mouse assessed as latency response at 40 mg/kg, ip administered 30 mins after 2 mg/kg, ip KATP channel blocker, glibenclamide challenge measured up to 7 hrs by warm water-tail flick test; type: functional, organism-based; in short: as §1
Mus musculus [5] = test: Toxicity in Swiss webster mouse assessed as effect on motor performance at 40 mg/kg, ip measured after 30 mins by rotarod test; type: organism-based; parameters: dose 40 mg/kg, route intraperitoneal; settings: in vivo, 0.5 h
In short: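 Rotarod. Mice pre-selected 24 h earlier; those failing to stay on the bar for two consecutive 120 s periods were excluded. Dosing ip: test agent 40 mg/kg, or vehicle (Tween 20 5%, 200 μL). Time on rod recorded up to 120 s and reported as group mean time (s). n = 6/group; ANOVA with Tukey post hoc.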

Mus musculus [6] = test: Activation of neurons in Swiss webster mouse periaqueductal gray assessed as increase in number of Fos-positive cells at 5 to 40 mg/kg, ip measured after 2 hrs by immunohistochemical analysis; type: functional, organism-based
In short: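 Mice given 5, 10, 20 or 40 mg/kg ip or vehicle, perfused 2 h later. Frozen 20 μm transverse periaqueductal gray sections: PBS washes, 0.1 M glycine, blocked in 1% BSA, overnight rabbit anti-Fos, then 1 h Alexa Fluor 594 anti-rabbit. No-primary control included. Fos-positive cells counted; n = 6/group; ANOVA with Tukey post hoc.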

Mus musculus [7] = test: Antinociceptive activity in Swiss webster mouse assessed as latency response at 40 mg/kg, ip administered 30 mins prior to 1 mg/kg, ip mu-opioid receptor antagonist, CTOP challenge measured up to 7 hrs by warm water-tail flick test; type: functional, organism-based; in short: as §1
Mus musculus [8] = test: Antinociceptive activity in Swiss webster mouse assessed as latency response at 40 mg/kg, ip administered 5 mins after 3 mg/kg, sc delta-opioid receptor antagonist, naltrindole challenge measured up to 7 hrs by warm water-tail flick test; type: functional, organism-based; in short: as §1
Mus musculus [9] = test: Antinociceptive activity in ip dosed Swiss webster mouse assessed as increase in latency response […] by warm water-tail flick test; type: functional, organism-based
Mus musculus [10] = test: Antinociceptive activity in Swiss webster mouse assessed as increase in latency response at 5 mg/kg sc administered 40 mins prior to test measured for 3 hrs by warm water-tail flick test; type: functional, organism-based; parameters: dose 5 mg/kg; in short: as §1

**Q.** Which Activity (Mus musculus [1]) does the source give for `CN1C(=O)CN=C(c2ccccc2)c2cc(Cl)ccc21` [DIAZEPAM] here?
**A.** Its Activity is “Toxic”.

**Q.** Which results are given for `CC(=O)O[C@H]1CC[C@@]2(C)[C@@H](CC[C@@H]3[C@@H]2CC(=O)[C@]2(C)[C@@H]4[C@H](C[C@@H]32)O[C@]2(CC[C@@H](C)CO2)[C@H]4C)C1` [HECOGENIN ACETATE]?
**A.** Activity (Mus musculus [2]): inactive; Activity (Mus musculus [3]): inactive; Activity (Mus musculus [4]): inactive; Activity (Mus musculus [5]): Non-toxic; Activity (Mus musculus [6]): Active; Activity (Mus musculus [7]): inactive; Activity (Mus musculus [8]): inactive; Activity (Mus musculus [9]): Dose-dependent effect

**Q.** How did the Activity (Mus musculus [10]) turn out when `CN1CC[C@]23c4c5ccc(O)c4O[C@H]2[C@@H](O)C=C[C@H]3[C@H]1C5` was run?
**A.** Its Activity is “Active”.
